Bioassay records deposited in PubChem by several laboratories.
Most compounds without a hit are left out; they make up all but 12% or so of the library.
ROMK mod = modulators of human ROMK potassium channel. Tet-inducible ROMK, thallium flux fluorescence; actives lie on both sides. P48048. 2% of 130,000 active. B-score at 10 µM. AID 1918;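 active means signal ratio slope over the read window, or its plate-corrected B-score, at least 3 SD from the plate mean, either direction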;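 further: B-score of the F/F0 ratio slope over 7 to 12 s after thallium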
Target sequence (P48048 whole entry, looked up): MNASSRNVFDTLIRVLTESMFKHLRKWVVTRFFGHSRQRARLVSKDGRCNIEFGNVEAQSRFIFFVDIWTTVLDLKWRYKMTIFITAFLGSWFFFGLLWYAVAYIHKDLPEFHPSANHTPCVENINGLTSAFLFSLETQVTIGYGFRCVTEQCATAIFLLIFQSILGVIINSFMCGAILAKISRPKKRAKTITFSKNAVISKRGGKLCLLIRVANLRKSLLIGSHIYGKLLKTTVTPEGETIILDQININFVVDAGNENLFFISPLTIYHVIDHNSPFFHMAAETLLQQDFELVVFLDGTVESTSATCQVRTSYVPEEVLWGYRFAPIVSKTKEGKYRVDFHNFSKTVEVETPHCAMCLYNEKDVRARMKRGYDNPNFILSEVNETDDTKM
Diaphorase inh = diaphorase inhibition or chemical oxidation counter-screen | diaphorase resazurin-to-resorufin fluorescence, NADH, 16 min; bacterial (C. kluyveri) enzyme, not human | inhibition, % at 20 µM | 0.69% of 190,000 active | AID 1217;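 active means primary screen inhibition at 20 µM above a set limit, cut at about 50% in these data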;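 further: plate controls were DMSO with full reaction for no effect and wells lacking NADH for full effect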
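controls = No-NADH positive control and DMSO neutral control | system = Clostridium kluyveri diaphorase enzyme | timing = reaction incubation of 16 min at room temperature | signal = resorufin fluorescence 544/590 nm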
Diaphorase act = diaphorase activation or chemical reduction counter-screen; 0.005% of 190,000 active; Diaphorase/resazurin coupled assay, resorufin fluorescence, 16 min; stronger effect = higher value; 1 = vehicle wells, 0 = NADH-free wells; activation factor at 20 µM; AID 1229;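 active means diaphorase activity raised at least twofold by the compound at 20 µM; inactive means activation factor below 2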
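Measured by – red resorufin fluorescence at 544/590 nm excitation/emission · Test system – Clostridium kluyveri diaphorase, purified enzyme · Incubation – reaction time 16 min, room temperature · Buffer or medium – 50 mM HEPES pH 7.4 with 4.542 mM MgCl2, 0.005% Tween 20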
Lmaj promast = reduces viability of Leishmania major promastigotes; resazurin fluorescence viability; inhibition, % at 10 µM; 9% of 200,000 active; in the data active means inhibition above about 50%;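 further: promastigotes grown with compound for 44 hours at 28 °C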
Cl transport mod = KCC2 (human) Cl- transport modulation. Q9H2X9. KCC2 cells, thallium flux FluoZin-2 fluorescence. B-score of Tl+ flux slope (higher = more flux/activation; lower = inhibition) at 10 µM. 2.2% of 190,000 active. AID 1456;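 active means thallium flux slope and its plate-corrected score both differing from the plate sample mean at a set confidence after two filtering rounds, in either direction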;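 further: slope of fluorescence scaled to starting intensity during 10 to 20 s after thallium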
WT yeast gro inh = growth inhibition of WT yeast, mitochondrial fusion screen. AID 1362. mitochondrial fusion phenotypic screen, WT strain. inhibition, % at 10 µM. 2.1% of 190,000 active; in the data active means inhibition above about 58%; tested in S. cerevisiae
* = called active by the depositor; / = no result given.

SMILES	ROMK mod	Diaphorase inh	Diaphorase act	Lmaj promast	Cl transport mod	WT yeast gro inh
CC(=O)N(CCC(c1ccco1)C(C)C)Cc1ccc(OC(C)C)cc1 (stereo not drawn)	/	/	/	/	-2.4	/
COc1ccc(NC(=O)CC#N)cc1OC	/	15.5	0.8	-4.7	1.23	-1.5
O=C(CCn1cnnn1)Nc1ccc(F)cc1	0.8	-0.5	1	-7.0	-1.03	-14.7
COc1ccc(Cl)cc1S(=O)(=O)N1CCN(c2ccc(F)cc2)CC1	/	29.7	0.7	76.6*	-0.251	17.5
O=[N+]([O-])c1cccc(-c2nnn(C34CC5CC(CC(C5)C3)C4)n2)c1	/	14.2	0.9	-7.8	-0.0147	-4.2
CN(C)CCCNC(=O)c1ccc(-c2nc(-c3ccc(Cl)cc3)cs2)cc1	-2.05	-38.8	1.4	100.5*	/	91.4
CCOC(=O)c1cc(CC)sc1/N=C/C1=C(O)CCCC1=O	-0.00277	16.5	0.8	-5.2	-1.97	-3.4
C=CCc1cccc2cc(C(=O)Nc3ccccc3C(=O)O)c(=O)oc12	-1.3	92.7*	0.1	-5.2	-1.1	1.7
CCOC(=O)C1(Cc2ccccc2C(F)(F)F)CCN(CCCn2cccn2)CC1	-0.952	13.2	0.9	87.6*	-0.161	5.0
O=C(O)C1=C[C@H](c2ccc(F)cc2)C[C@H](OCc2ccc(CO)cc2)O1	/	/	/	/	0.135	/
CC(OC(=O)c1cc(S(=O)(=O)N(C)c2ccccc2)ccc1Cl)C(=O)Nc1ccc2c(c1)OCCO2 (stereo not drawn)	/	17.9	0.8	65.1*	-1.24	15.1
COc1ccc2[nH]c(N=Nc3ccccc3C)c(O)c2c1	0.769	4.1	1	30.0	-0.331	10.8
c1csc(-c2ccn[nH]2)c1	/	/	/	/	-0.65	/
Cc1cc(C)n(CC(=O)N/N=C/c2ccc([N+](=O)[O-])s2)n1	-0.616	12.3	0.9	99.3*	1.13	23.1
CCCCn1nc(C(=O)O)ccc1=O	/	22.8	0.8	-10.2	0.0737	-5.0
Cc1ccc(C(C)n2cc(C(=O)NCCN3CCN(C)CC3)nn2)cc1 (stereo not drawn)	/	10.1	0.9	92.0*	/	-20.3
CC(C)(C)c1ccc(C(=O)OC/C(O)=C(\C#N)c2nc3ccccc3s2)cc1	/	7.6	0.9	-3.8	-0.533	2.4
CCCCNCCOCCSc1ccc(Cl)cc1	/	11.2	0.9	98.5*	0.334	2.9
Oc1ccc(-c2csc(Nc3ncccn3)n2)cc1O	0.32	51.8*	0.5	38.6	-0.111	4.8
Cc1[nH]c2ccccc2c1C(=O)CSC(=S)N1CCOCC1	-1.1	/	/	/	1.07	/
CC(=O)/C(=C\Nc1ccc(OCc2ccccc2)cc1)c1ccccc1	/	16.4	0.8	0.0	/	32.8
CSc1nc(NCCCO)c2c3c(sc2n1)CN(C)CC3	/	/	/	/	-0.417	/
N#Cc1c(NCCCO)nc(NCc2ccccc2)c2c1CCN(Cc1ccccc1)C2	-0.32	56.3*	0.4	58.8*	-1.38	55.1
S=C1NCN(Cc2cccnc2)CN1Cc1ccccc1	-0.0535	/	/	/	0.557	/
COc1ccc(S(=O)(=O)Nc2cccc(F)c2C)cc1C(=O)N1CCOCC1	0.464	0.7	1	-4.4	0.698	-4.7
SMILES	ROMK mod	Diaphorase inh	Diaphorase act	Lmaj promast	Cl transport mod	WT yeast gro inh
COc1ccc(NS(=O)(=O)c2cccc(C(=O)NNC(=O)NCCCl)c2)cc1	-0.121	6.9	0.9	-2.5	0.167	3.9
CCC(=O)c1ccc(OCC(O)CN(C)C2CCCCC2)cc1 (stereo not drawn)	-0.526	11.6	0.9	91.8*	0.5	15.5
CCOC(=O)c1cc(C)[nH]c(=S)c1C#N	-0.228	51.8*	0.5	-3.9	/	-11.6
O=C(c1ccc(CN2CCOCC2)cc1)N1CCN(Cc2ccccc2)CC1	0.0219	-1.7	1	75.7*	-0.834	15.3
O=C1CC(c2ccc(Cl)c([N+](=O)[O-])c2)c2ccc3ccccc3c2N1 (stereo not drawn)	-0.649	5.4	0.9	99.6*	-2.89	17.5
CC(C)Cn1c(N)c(C(=O)COC(=O)c2ccc([N+](=O)[O-])o2)c(=O)n(C)c1=O	-1.01	16.3	0.8	87.8*	-0.262	0.4
COc1ccc(/C=C/C(=O)c2ccc(NC3=NCCCS3)cc2)cc1OC	-2.21	5.3	0.9	100.3*	-1.3	1.2
C=CCN1C(=O)C(C)(C)Nc2ccccc21	/	6.4	0.9	-3.2	/	-46.7
N#Cc1ccsc1NC(=O)CN1CCOCC1	/	/	/	/	-0.311	/
Cc1cc(C(=O)NP(=O)(N2CC(C)OC(C)C2)N2CC(C)OC(C)C2)c(C)n1C1CC1 (stereo not drawn)	-0.387	5.2	0.9	-2.3	0.396	-3.2
Cc1ccc(NS(=O)(=O)c2cccc(C(=O)N/N=C/c3c(C)nn(-c4ccccc4)c3N3CCCC3)c2)c(C)c1	-0.478	12.7	0.9	63.8*	-0.00625	-21.2
O=C(NCCCN1CCOCC1)c1cccc(S(=O)(=O)N2CCc3ccccc3C2)c1	0.042	0.3	1	-1.6	-1.15	16.2
Cc1cc(C)c2c(N)c3ccccc3nc2n1	0.165	8.6	0.9	100.5*	0.31	-0.7
Cc1c(/N=C(\[O-])Nc2ccc(Br)cc2)sn[n+]1C	/	/	/	/	0.0103	/
CN(C)CCCn1c(-c2ccccc2)nc(=S)c2c1CCCC2	/	13.9	0.9	3.5	0.746	-18.7
Cc1ccccc1CSc1nnc([C@@H]2CCCN2)o1	/	/	/	/	0.222	/
CCOc1ccccc1-n1nnnc1SCC(=O)NCc1ccco1	-0.348	1.7	1	-7.2	-1.57	2.9
Clc1ccc(CNC2CCCC2)cc1	0.0577	6.9	0.9	37.0	0.00957	8.3
N=c1c2c(-c3ccccc3)c(-c3ccccc3)n(Cc3ccco3)c2ncn1Cc1ccccc1	-4.84*	-6.1	1.1	100.2*	-1.47	/
Cc1ccccc1-n1nc(C)c2cc(C(=O)NCc3cccnc3)sc21	/	8.6	0.9	69.2*	/	15.7
